Experimental findings from ChEMBL document CHEMBL5032499, “A Druglike Small Molecule that Targets r(CCUG) Repeats in Myotonic Dystrophy Type 2 Facilitates Degradation by RNA Quality Control Pathways” (J Med Chem, 2021) are described below.

Data set [1] is filed under the species Homo sapiens. Description: Inhibition of r(CCUG)12-MBNL1 complex formation (unknown origin) assessed as rescue of IR exon 11 splicing defect at 5 uM by RT-PCR analysis. Further details: scale not given: the % may be the effect or the level left. In short, it runs like this: (§1)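 DM2 patient fibroblasts were treated at ~40% confluency for 48 h. About 1 μg of total RNA was reverse transcribed, and IR exon 11 was PCR-amplified for 35 cycles (95 °C/58 °C/72 °C). Products were resolved on 2% agarose stained with ethidium bromide and quantified by densitometry. Percent rescue was calculated as (DM2 untreated − treated exclusion)/(DM2 untreated − WT exclusion) × 100.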

Data set [2] is described as follows: Induction of disruption of r(CCUG)12-MBNL1 complex (unknown origin) incubated for 15 mins by TR-FRET assay. More on the design: species or system Homo sapiens. A digest of the protocol:
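Biotinylated r(CCUG)12 was folded at 60 °C for 5 min in 20 mM HEPES pH 7.5, 110 mM KCl, 10 mM NaCl. It was then brought to assay buffer (plus 2 mM MgCl2, 2 mM CaCl2, 5 mM DTT, 0.1% BSA, 0.5% Tween-20) and preincubated 15 min with MBNL1-His6 (final 80 nM RNA, 60 nM protein). Compound was added for 15 min, then streptavidin-XL665 (40 nM) and anti-His6-Tb (0.44 ng/μL) for 30 min at room temperature. TR-FRET 545/665 ratios were read; IC50 was taken from dose-response fits.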
In general terms: TR-FRET usually uses a lanthanide donor and a delayed reading to cut background.

The species entered for data set [3] is Homo sapiens. The data set is described as follows: Inhibition of r(CCUG)12-MBNL1 complex formation (unknown origin) assessed as rescue of IR exon 11 splicing defect at 1 uM by RT-PCR analysis. More on the design: scale not given: the % may be the effect or the level left. A digest of the protocol:
as §1

The test system of data set [4] is Fibroblast. The data set is described as follows: Cytotoxicity against DM2 patient derived fibroblast assessed as cell viability at 5 uM incubated for 48 hrs by Cell Titre-Glo assay. Particulars: human. Type of data set: cell-based. In short, it runs like this: (§2)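 DM2 patient-derived fibroblasts were grown in high-glucose DMEM with 20% FBS at 37 °C, 5% CO2. After 48 h of compound treatment, viability was read as CellTiter-Glo luminescence after 10 min at room temperature (n = 6 replicates, one independent experiment).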

The species entered for data set [5] is Homo sapiens. Description: Binding affinity to r(GACAGCCUGCUGUC)2 (unknown origin) duplex assessed as resonance shift in H6 and H8 protons of RNA […] by 1D NMR spectroscopy. A digest of the protocol: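 For 1D NMR, RNA at 100 μM in 100% D2O was titrated with compound at 0.5, 1.0, 1.5 and 2.0 compound:RNA molar ratios, each in a separate sample.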
Data set [6] is filed under the species Homo sapiens. Description: Binding affinity to r(GACAGCCUGCUGUC)2 duplex (unknown origin) assessed as positive phase signal at 300 uM by waterLOGSY NMR spectroscopy. A digest of the protocol: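 For WaterLOGSY NMR, each compound at 300 μM was run alone or with 15 μM RNA (20:1 compound:RNA) in H2O containing 5% D2O by volume.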
For data set [7], the system named is Fibroblast. Description: Cytotoxicity against DM2 patient derived fibroblast assessed as cell viability upto 20 uM incubated for 48 hrs by Cell Titre-Glo assay. The data set is classed as cell-based. Particulars: human. In short, it runs like this: as §2
Data set [8] has as its system Fibroblast. The data set is described as follows: Effect on CNBP mature mRNA level in wild type human fibroblast at 0.2 to 5 uM by RT-qPCR analysis. Type of data set: functional, tissue-based. The note with it: dose 0.2-5 µM. In short, it runs like this: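 Wild-type GM07492 fibroblasts were grown in MEM with 10% FBS. They were treated at 40% confluency for 48 h, and total RNA was extracted. Transcript level was measured by RT-qPCR normalized to GAPDH (n = 6 per concentration, 2 independent experiments).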
A general note: Real-time PCR tracks product formation cycle by cycle.

The subject of data set [9] is Fibroblast. Description: Effect on CNBP mature mRNA level in DM2 patient derived fibroblast at 0.2 to 5 uM by RT-qPCR analysis. The data set is classed as functional, tissue-based. The note with it: Homo sapiens, dose 0.2-5 µM. A digest of the protocol: (§3)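 DM2 patient fibroblasts (DMEM, 20% FBS) were treated at 40% confluency for 48 h. Total RNA was then extracted and transcript levels were measured by RT-qPCR, normalized to GAPDH (n = 6 replicates per concentration, 2 independent experiments).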

Data set [10] has as its system Fibroblast. Description: Reduction in CNBP intron 1 level in DM2 patient derived fibroblast at 5 uM by RT-qPCR analysis. Type of data set: functional, tissue-based. The note with it: Homo sapiens. In short, it runs like this:
as §3

A short description of data set [11]: Binding affinity to Base-paired RNA (unknown origin) assessed as dissociation constant incubated for 30 mins by microscale thermophoresis. More on the design: species or system Homo sapiens. A digest of the protocol:
(§4)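 Microscale thermophoresis with Cy5-labeled RNA (5 nM) folded in 8 mM Na2HPO4 pH 7.0, 185 mM NaCl, 1 mM EDTA at 60 °C for 5 min, then slowly cooled. The RNA was added to 1:1 serial compound dilutions in the same buffer, giving 0.05% Tween-20 final, and held 30 min at room temperature. Kd was fit to a quadratic binding equation; values are the mean of two independent experiments.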

Data set [12] relates to Fibroblast. The data set is described as follows: Effect on IR exon 11 exclusion in wild type human fibroblast at 0.2 to 5 uM by RT-qPCR analysis. Type of data set: functional, tissue-based. Particulars: dose 0.2-5 µM.
Data set [13] has as its system Fibroblast. The data set is described as follows: Inhibition of r(CCUG)12-MBNL1 complex formation in DM2-patient derived fibroblast assessed as reduction in complex in nuclear foci per cell at 5 uM by immunofluorescence imaging analysis. The data set is classed as tissue-based. Particulars: Homo sapiens.
Data set [14] relates to Fibroblast. The data set is described as follows: Effect on MAP4K4 exon 22a splicing in DM2-patient derived fibroblast. Type of data set: tissue-based. The note with it: Homo sapiens.
The test system of data set [15] is Fibroblast. The data set is described as follows: Reduction in CNBP intron 1 level in DM2 patient derived fibroblast at 1 uM by RT-qPCR analysis. The data set is classed as functional, tissue-based. Particulars: Homo sapiens. A digest of the protocol: as §3
Data set [16] is described as follows: Binding affinity to r(CCUG)12 (unknown origin) assessed as apparent dissociation constant incubated for 30 mins by microscale thermophoresis. More on the design: species or system Homo sapiens. Particulars: read-out: Kd(app). In short, it runs like this:
as §4
On the technique in general: In MST a laser heats a spot of the sample, and binding alters the fluorescence response.

For orientation: IC50 means the concentration at which inhibition is half-maximal. The term inhibition denotes how much of the control response was suppressed.

The source made the active and inactive calls. The rule behind the calls is not given here.

On to `Cc1ccc2nc(Nc3ccc4nc(NCCN(C)C)sc4c3)nc(NCCCO)c2c1`, for which the result in the data set filed under Homo sapiens [1] and in the data set listed under Homo sapiens [3] was inactive. The IC50 in data set [2] was determined as 4 µM. In addition, the Activity entry in the data set on Fibroblast [4] was “Non-Toxic”.
As for `OCCCNc1nc(Nc2ccc3c(c2)OCCO3)nc2ccccc12`, the results for the Activity in the data set listed under Homo sapiens [1], in the data set listed under Homo sapiens [3] and in the data set with Fibroblast [7] were 50%, 12% and “Non-Toxic”, respectively. Besides, in data set [2], the IC50 stood at 50 µM. For the same molecule, the outcome in the data set listed under Homo sapiens [5] and in the data set listed under Homo sapiens [6] was Active.
With `Cc1ccc2nc(Nc3ccc4nc(C)sc4c3)nc(NCCCO)c2c1`, the result with Fibroblast [8], with Fibroblast [9], in the data set on Fibroblast [12] and in the data set with Fibroblast [14] was inactive. Moreover, the Activity is 30% in the data set filed under Homo sapiens [1], 33% in the data set filed under Homo sapiens [3] and “Non-Toxic” in the data set with Fibroblast [4]. For the same molecule, the result in the data set on Fibroblast [10] and with Fibroblast [15] was Active. In data set [2], this molecule gave an IC50 of 2 µM. The Kd in data set [11] is > 20 µM; in data set [16] it was 0.192 µM. For the same molecule, the inhibition with Fibroblast [13] is 30%.
`CN(C)c1ccc(Nc2nc(NCCCO)c3ccccc3n2)cc1` had an IC50 in [2] of 40 µM. For the same molecule, the result in the data set filed under Homo sapiens [5] and in the data set listed under Homo sapiens [6] was Active. For the same molecule, the Activity entry in the data set on Fibroblast [7] is “Non-Toxic”.
